In the library only some 2.9% were active in any assay of this set; here they are far more common.
UBC13 polyUb = UBC13 polyubiquitin chain formation inhibitors, primary screen, biochemical, TR-FRET, uHTS. Ubiquitin-conjugating enzyme E2 N (Homo sapiens), P61088. inhibition, % at 20 µM. 330,000 tested, 0.47% active; in the data active = inhibition above about 45%, passing the limit was not always enough
MEKK3 PB1 HTS = modulators of MEKK3-MEK5 PB1 binding, primary screen, biochemical, wildtype MEKK3, multiplex bead flow cytometry, Alexa488-MEK5; Mitogen-activated protein kinase kinase kinase 3 (Homo sapiens), Q99759; binding response (% of control), % at 10 µM; 290,000 tested, 1.4% active; bead-based flow cytometry, Alexa488-MEK5 binding to MEKK3; actives lie on both sides; 0 = blocked by unlabeled MEK5, 100 = vehicle; AID 1529, 2009;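 active = binding response more than 3 SD above or below the average of its plate-row segment, actives on both sides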;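 also: Alexa488 bead fluorescence after subtracting the streptavidin-only scavenger bead signal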
MEKK2mut PB1 HTS = MEK5 binding signal on mutant MEKK2 PB1, primary screen, biochemical, multiplex bead flow cytometry, Alexa488-MEK5 | Alexa488-MEK5 binding to MEKK2 mutant | percent response, % at 10 µM | 290,000 tested, 0.35% active; in the data active = percent response above about 24%, passing the limit was not always enough
Apaf-1 inh = inhibitors of human Apaf-1 apoptosome, primary screen, biochemical, DEVD-Rh110 fluorescence, uHTS. Apoptotic protease-activating factor 1 (Homo sapiens), O14727. reconstituted apoptosome caspase-3 activity. inhibition, % at 20 µM. 330,000 tested, 0.71% active. AID 489030, 2010; active = inhibition of at least 40% at 20 µM
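Medium: Hepes buffer, pH 7.5 / System: biochemical Apaf-1 apoptosome reconstitution / Measured by: Rh110 fluorescence, excitation 480 nm, emission 540 nm / Times: compound with Apaf-1, dATP, procaspase-3 30 min, then 50 min reaction, room temperature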
MEKK2wt PB1 HTS = modulators of MEK5 binding to wildtype MEKK2, primary screen, biochemical, multiplex bead flow cytometry, Alexa488-MEK5. Alexa488-MEK5 binding to MEKK2 WT; actives lie on both sides. binding response (% of control), % at 10 µM. 290,000 tested, 1.1% active. AID 1531, 2009; in the data active = binding response below about 67% or above about 130%
MEKK2wt confirm = modulators of MEK5 binding to wildtype MEKK2, confirmation, biochemical, single concentration, multiplex bead flow cytometry | 5,900 tested, 2.4% active | shares compounds with MEKK3 PB1 HTS | Alexa488-MEK5 binding to MEKK2 WT; actives lie on both sides | binding response (% of control), % at 10 µM; in the data active = binding response below about 16% or above about 210%; inactive = in between
MEKK2mut confirm = mutant MEKK2 PB1-MEK5 binding signal retest – biochemical, single concentration, multiplex bead flow cytometry, confirmation; 5,900 tested, 2% active; Alexa488-MEK5 binding to MEKK2 mutant; shares compounds with MEKK3 PB1 HTS; AID 1893, 2009; percent response, % at 10 µM; in the data active = percent response mostly above about 71%, no sharp cut-off; inactive = mostly below about 38%;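 also: higher means compound restores mutant binding toward wildtype level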
MEKK3 confirm = MEKK3 wild-type PB1 binding to MEK5, inhibitors, confirmation, biochemical, bead multiplex flow cytometry, single concentration, wildtype | AID 1894, 2009 | 5,900 tested, 1.8% active | Alexa488-MEK5 binding to MEKK3; stronger effect = lower value | shares compounds with MEKK3 PB1 HTS | binding response (% of control), % at 10 µM;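 active = binding response below 72% of control, or above a set upper limit, though filed actives all read lower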
Numbers stand for hits; [ ] = remark or other dose.

For O=C(NC1(C(F)(F)F)N=C(c2ccccc2)NC1=O)c1ccccc1F (stereo not given) the results were UBC13 polyUb inactive, MEKK3 PB1 HTS 134.0, MEKK2mut PB1 HTS inactive, Apaf-1 inh inactive, MEKK2wt PB1 HTS inactive, MEKK2wt confirm inactive, MEKK2mut confirm inactive and MEKK3 confirm inactive.
SC(COCc1ccccc1)CN1CCN(Cc2ccc3c(c2)OCO3)CC1 (stereo not given) was read as UBC13 polyUb inactive, MEKK3 PB1 HTS inactive, MEKK2mut PB1 HTS inactive, Apaf-1 inh inactive, MEKK2wt PB1 HTS 142, MEKK2wt confirm inactive, MEKK2mut confirm inactive and MEKK3 confirm inactive.
COc1ccccc1CCc1nnc(CCC(=O)NC(C)Cn2nc(C)cc2C)o1 (stereo not given) was read as UBC13 polyUb inactive, MEKK3 PB1 HTS 37.0[inhibitor], MEKK2mut PB1 HTS inactive, Apaf-1 inh inactive, MEKK2wt PB1 HTS inactive, MEKK2wt confirm inactive, MEKK2mut confirm inactive and MEKK3 confirm inactive.
Screening CC(C)(C)c1ccc(NC(=O)COC(=O)c2ccc(NS(=O)(=O)c3ccc(F)c(F)c3)cc2)cc1 returned UBC13 polyUb inactive, MEKK3 PB1 HTS inactive, MEKK2mut PB1 HTS inactive, Apaf-1 inh inactive and MEKK2wt PB1 HTS inactive.
For COC(=O)c1ccc(CSc2nc3ccc(C)cc3[nH]2)o1 the results were UBC13 polyUb inactive, MEKK3 PB1 HTS inactive, MEKK2mut PB1 HTS inactive, Apaf-1 inh inactive and MEKK2wt PB1 HTS inactive.
For COc1ccc(CN2CCN(c3ccc(F)cc3)CC2)c(OC)c1OC the results were UBC13 polyUb inactive, MEKK3 PB1 HTS inactive, MEKK2mut PB1 HTS inactive, Apaf-1 inh inactive and MEKK2wt PB1 HTS inactive.
For Cc1c(Cl)ccc2c(C(=O)NCCN3CCCCC3)cc(-c3ccccn3)nc12 the results were UBC13 polyUb inactive, MEKK3 PB1 HTS inactive, MEKK2mut PB1 HTS inactive, Apaf-1 inh inactive, MEKK2wt PB1 HTS 166.0, MEKK2wt confirm inactive, MEKK2mut confirm inactive and MEKK3 confirm inactive.
NC(=O)C[n+]1cccc2ccccc21 was read as UBC13 polyUb inactive, MEKK3 PB1 HTS inactive, MEKK2mut PB1 HTS inactive, Apaf-1 inh inactive and MEKK2wt PB1 HTS inactive.
Screening COc1ccc(C(CNC(=O)c2ccc(C)c(S(=O)(=O)Nc3ccccc3OC)c2)N2CCCC2)cc1 (stereo not given) returned UBC13 polyUb inactive, MEKK3 PB1 HTS inactive, MEKK2mut PB1 HTS 29, Apaf-1 inh inactive, MEKK2wt PB1 HTS 154, MEKK2wt confirm inactive, MEKK2mut confirm inactive and MEKK3 confirm inactive.
`COc1cc(OC)cc(OCC(O)Cn2ccnc2C)c1` (stereo not given) gave UBC13 polyUb inactive, MEKK3 PB1 HTS 2.0[inhibitor], MEKK2mut PB1 HTS inactive, Apaf-1 inh inactive, MEKK2wt PB1 HTS 2.0[inhibitor], MEKK2wt confirm inactive, MEKK2mut confirm inactive and MEKK3 confirm inactive.
Screening Cc1ccc(S(=O)(=O)n2c3ccc(Cl)cc3c3nc(C)sc32)cc1 returned MEKK3 PB1 HTS 150.0, MEKK2mut PB1 HTS inactive, MEKK2wt PB1 HTS inactive, MEKK2wt confirm inactive, MEKK2mut confirm inactive and MEKK3 confirm inactive.
Screening CCOC(=O)Cn1cc(/C=C/[N+](=O)[O-])c2ccccc21 returned UBC13 polyUb inactive, MEKK3 PB1 HTS inactive, MEKK2mut PB1 HTS inactive, Apaf-1 inh inactive and MEKK2wt PB1 HTS inactive.
Cc1ccccc1N1C(=O)c2cccc3cccc(c23)C1=O was read as UBC13 polyUb inactive, MEKK3 PB1 HTS inactive, MEKK2mut PB1 HTS 26.0, Apaf-1 inh inactive, MEKK2wt PB1 HTS inactive, MEKK2wt confirm inactive, MEKK2mut confirm inactive and MEKK3 confirm inactive.
For O=C(Nc1cccnc1Cl)c1cc2ccccc2o1 the results were UBC13 polyUb inactive, MEKK3 PB1 HTS inactive, MEKK2mut PB1 HTS inactive, Apaf-1 inh inactive and MEKK2wt PB1 HTS inactive.
For CC(/C=C/c1ccccc1)=N/NC(=O)c1nc2nc(C)cc(C)n2n1 the results were UBC13 polyUb inactive, MEKK3 PB1 HTS 130, MEKK2mut PB1 HTS inactive, Apaf-1 inh inactive, MEKK2wt PB1 HTS inactive, MEKK2wt confirm inactive, MEKK2mut confirm inactive and MEKK3 confirm inactive.
O=C(/C=C/c1ccc(Cl)cc1)NC(=S)Nc1ccc(NC(=O)c2ccco2)cc1 was read as MEKK3 PB1 HTS inactive, MEKK2mut PB1 HTS inactive and MEKK2wt PB1 HTS inactive.
Screening COc1ccc(OC)c(C(=O)CC2OC(=O)c3ccccc32)c1 (stereo not given) returned UBC13 polyUb inactive, MEKK3 PB1 HTS inactive, MEKK2mut PB1 HTS inactive, Apaf-1 inh inactive and MEKK2wt PB1 HTS inactive.
Screening CC(C)C(C(=O)Nc1ccc(S(N)(=O)=O)cc1)N1C(=O)c2ccccc2C1=O (stereo not given) returned UBC13 polyUb inactive, MEKK3 PB1 HTS 56.0[inhibitor], MEKK2mut PB1 HTS inactive, Apaf-1 inh inactive, MEKK2wt PB1 HTS inactive, MEKK2wt confirm inactive, MEKK2mut confirm inactive and MEKK3 confirm inactive.
For CC(=O)c1c(C)n([O-])c2cc(F)c(F)cc2[n+]1=O the results were UBC13 polyUb inactive, MEKK3 PB1 HTS 71.0[inhibitor], MEKK2mut PB1 HTS inactive, Apaf-1 inh inactive, MEKK2wt PB1 HTS -12.0, MEKK2wt confirm inactive, MEKK2mut confirm inactive and MEKK3 confirm inactive.
For CCC12CC3CC(C1)CC(C(=O)Nc1nn[nH]n1)(C3)C2 the results were UBC13 polyUb inactive, MEKK3 PB1 HTS inactive, MEKK2mut PB1 HTS inactive, Apaf-1 inh inactive and MEKK2wt PB1 HTS inactive.
Screening Cc1ccccc1NC(=O)COC(=O)C1(C)CC1(Cl)Cl (stereo not given) returned UBC13 polyUb inactive, MEKK3 PB1 HTS 2.0[inhibitor], MEKK2mut PB1 HTS inactive, Apaf-1 inh inactive, MEKK2wt PB1 HTS 1.0[inhibitor], MEKK2wt confirm inactive, MEKK2mut confirm inactive and MEKK3 confirm inactive.
CCOC(=O)c1cc(CC)sc1NC(=O)c1ccc([N+](=O)[O-])c(N2CCOCC2)c1 was read as UBC13 polyUb inactive, MEKK3 PB1 HTS inactive, MEKK2mut PB1 HTS inactive, Apaf-1 inh inactive and MEKK2wt PB1 HTS inactive.
`Cc1cccc(Cc2c(C)nc3nc(SCC(=O)NCc4ccco4)nn3c2C)c1` gave UBC13 polyUb inactive, MEKK3 PB1 HTS 126, MEKK2mut PB1 HTS inactive, Apaf-1 inh inactive, MEKK2wt PB1 HTS inactive, MEKK2wt confirm inactive, MEKK2mut confirm inactive and MEKK3 confirm inactive.

Screens deposited in PubChem by several laboratories.
